# Test system: PBP1b
# Assay: In vitro PBP1b transglycosylase assay
# Assay type: biochemical, Escherichia coli
# Details: peptide up to 200 μM
# In short: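 E. coli PBP1b glycan polymerization with heptaprenyl lipid II substrate at 4 μM, run with and without test peptide. Peptidoglycan formation was monitored, and IC50 is the peptide concentration giving half-maximal inhibition of PBP1b activity.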
row,Substance,inhibition of lipid II polymerization at concentrations up to 200 μM
1,epilancin 15X,did not demonstrate any inhibitory activity
2,lactocin S,did not demonstrate any inhibitory activity
3,sublancin,did not inhibit

# Reference: paper PMC3206492 (Journal of the American Chemical Society, 2011)
